Compound activity as filed in PubChem BioAssay.
Pf Dd2 growth – P. falciparum Dd2 growth inhibitors, primary screen, SYBR Green fluorescence, single dose replicates; 72 h; hits give low values; activity change, % at 10 µM; hit rate 2.3% among 94,000; in the data active = activity change below about -80%; inconclusive = no clear call, values can overlap the other calls
IDH1 mut inh – inhibitors of IDH1 R132H reductase, primary screen, biochemical, plate reader, single point. Isocitrate dehydrogenase [NADP] cytoplasmic (Homo sapiens), O75874. diaphorase/resazurin fluorescence, 60 min. inhibition, % at 10 µM. hit rate 0.18% among 70,000. AID 624101, 2012; in the data active = inhibition above about 34%; inconclusive = no clear call, values can overlap the other calls; inactive = below about 11%;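 note: 0% = DMSO and 100% = no enzyme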
Target sequence (O75874 whole entry R132H): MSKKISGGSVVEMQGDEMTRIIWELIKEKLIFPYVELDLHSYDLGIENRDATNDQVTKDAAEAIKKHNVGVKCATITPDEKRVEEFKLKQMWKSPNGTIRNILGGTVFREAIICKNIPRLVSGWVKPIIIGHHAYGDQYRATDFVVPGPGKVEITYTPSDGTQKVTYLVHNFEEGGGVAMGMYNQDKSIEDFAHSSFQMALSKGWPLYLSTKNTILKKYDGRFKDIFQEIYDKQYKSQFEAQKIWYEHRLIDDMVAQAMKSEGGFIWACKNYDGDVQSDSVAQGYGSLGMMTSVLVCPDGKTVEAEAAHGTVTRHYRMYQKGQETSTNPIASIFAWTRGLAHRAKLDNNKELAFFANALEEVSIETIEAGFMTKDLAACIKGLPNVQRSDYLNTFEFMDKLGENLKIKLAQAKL
GASC1 inh – inhibitors of GASC-1 (KDM4C) histone demethylase, primary screen, biochemical, single concentration HTS | Lysine-specific demethylase 4C (Homo sapiens), Q9H3R0 | GST-KDM4C 2-372, H3K9me3 peptide, LANCE TR-FRET | inhibition, % at 12.5 µM | hit rate 0.15% among 96,000;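 active = mean replicate inhibition above about 25%, with at least 55% of replicates also reaching it, limit read from the data, passing the limit was not always enough; inconclusive = only one of those two conditions met; inactive = neither condition met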
Target sequence (Q9H3R0 2-372 limits assumed): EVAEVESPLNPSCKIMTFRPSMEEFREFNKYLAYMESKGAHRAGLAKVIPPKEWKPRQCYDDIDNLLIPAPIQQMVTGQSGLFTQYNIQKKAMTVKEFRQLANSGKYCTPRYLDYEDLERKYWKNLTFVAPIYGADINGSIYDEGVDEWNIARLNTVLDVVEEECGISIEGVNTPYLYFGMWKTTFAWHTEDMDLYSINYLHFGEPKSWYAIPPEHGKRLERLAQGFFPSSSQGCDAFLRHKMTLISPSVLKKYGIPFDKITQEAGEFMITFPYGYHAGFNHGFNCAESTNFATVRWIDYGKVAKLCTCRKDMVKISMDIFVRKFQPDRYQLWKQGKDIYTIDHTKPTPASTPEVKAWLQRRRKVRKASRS
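Assay system: GST-GASC-1 enzyme fragment 2-372 | Amount: 10 nM enzyme | Medium: HEPES buffer, pH 7.5, plus ascorbate | Reagent: H3K9me3 peptide substrate, Fe(II), 2-oxoglutarate | Doses: Single-point compound screen | Incubation: 30 min demethylation and 1 h detection at room temperature | Measured by: LANCE TR-FRET, excitation 340 nm, emissions 618 and 671 nm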
T cruzi growth-1 – T. cruzi intracellular proliferation inhibitors, primary screen, cell-based, beta-gal Tulahuen parasites, NIH3T3 host, luminescence | hit rate 5.9% among 77,000 | inhibition, % at 8.34 µM | T. cruzi beta-gal in NIH3T3, GalScreen luminescence, 90 h;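 active = mean inhibition above about 93%, with at least 55% of replicates each passing it, limit read from the data, passing the limit was not always enough; inconclusive = only one of those two conditions holds; inactive = neither condition holds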
T cruzi growth-2 – T. cruzi intracellular proliferation inhibitors, confirmation, cell-based, NIH3T3 host, beta-gal parasite, luminescence, cherry-pick; shares compounds with T cruzi growth-1; inhibition, % at 8.35 µM; AID 651739, 2012; T. cruzi beta-gal in NIH3T3, GalScreen luminescence, 90 h; hit rate 72% among 5,600;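 active = mean replicate inhibition above about 95% and at least 55% of replicates individually reaching it, limit read from the data; inconclusive = only one of the two criteria is met; inactive = neither criterion is met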
T cruzi growth-3 – inhibitors of intracellular T. cruzi replication, confirmation, NIH3T3 host cells, beta-gal parasites, cherry-pick, set 2 | inhibition, % at 2.09 µM | T. cruzi beta-gal in NIH3T3, GalScreen luminescence, 90 h | shares compounds with T cruzi growth-1 | hit rate 21% among 5,600;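 active = mean inhibition above about 95%, with at least 55% of replicates also reaching it, limit read from the data; inconclusive = meets just one of the two conditions; inactive = meets neither condition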;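 note: plate controls were neutral control median for no effect and positive control median for full effect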
NIH3T3 tox – cytotoxicity in mouse NIH/3T3 fibroblasts, confirmation, cytotoxicity control for T. cruzi proliferation inhibitor project, cell-based, cherry-pick, single point; shares compounds with T cruzi growth-1; NIH/3T3 viability, CellTiter-Glo ATP luminescence, 90 h; cytotoxicity (signal decrease), % at 8.35 µM; hit rate 14% among 5,600;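 active = mean signal decrease across replicates above about 35% based on untreated-well scatter, with enough replicates individually passing, limit read from the data; inconclusive = no rule stated though some were filed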;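 note: 0% = median of neutral control wells and 100% = median of positive control wells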
NIH3T3 tox 2 – NIH/3T3 fibroblast cytotoxicity, confirmation, cytotoxicity control, cell-based, cherry-pick, single point, set 2 | hit rate 56% among 5,600 | shares compounds with T cruzi growth-1 | NIH/3T3 viability, CellTiter-Glo ATP luminescence, 90 h | inhibition, % at 24.9 µM;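 active = mean loss of cell viability signal at or above a set limit, and enough replicates individually reaching it; inconclusive = meets only the mean limit or only the replicate share; inactive = meets neither condition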;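 note: 0% = median of neutral control wells and 100% = median of positive control wells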
An asterisk follows results filed as active; ? = inconclusive; nt = no result given. An excerpt weighted towards active compounds, which were near 5.8% of everything screened.

SMILES | Pf Dd2 growth | IDH1 mut inh | GASC1 inh | T cruzi growth-1 | T cruzi growth-2 | T cruzi growth-3 | NIH3T3 tox | NIH3T3 tox 2
O=C(c1ccccc1)N1CC[C@@H]2[C@H](CO)Nc3ccc(C#Cc4ccccc4F)cc3[C@@H]21 | -30 | nt | 5 | 105* | 104* | 72 | 45* | 106*
C[C@@H]1CN([C@H](C)CO)S(=O)(=O)c2ccc(-c3ccncc3)cc2O[C@H]1CN(C)Cc1cncnc1 | 9 | 0 | -2 | 107* | 97* | 93 | 14 | 53*
Cc1ccc(S(=O)(=O)N[C@@H]2CC[C@@H](CC(=O)N3CCC(Cc4ccccc4)CC3)O[C@@H]2CO)cc1 | -15 | 0 | -1 | 111* | 110* | 37 | -33 | 35*
CCCCn1cc(C2CC(=O)N(c3ccc(Br)cc3)C2=O)c2ccccc21 (centres undefined) | nt | 0 | nt | nt | nt | nt | nt | nt
COCC(=O)N1[C@H](C#N)[C@@H](c2ccccc2)[C@@H]1CO | 35 | nt | -1 | 29 | nt | nt | nt | nt
Cc1ccc2ccc(C(Nc3ccccn3)c3ccccc3Cl)c(O)c2n1 (centres undefined) | nt | 0 | nt | nt | nt | nt | nt | nt
Cc1ccccc1-c1nc2cc(NC(=O)COc3ccc(Br)cc3)ccc2o1 | nt | 0 | nt | nt | nt | nt | nt | nt
C[C@@H]1CN([C@@H](C)CO)C(=O)c2cc(NC(=O)c3ccccc3)ccc2O[C@@H](C)CCCCO[C@H]1CN(C)C(=O)CCCN(C)C | 2 | -1 | -2 | 47 | nt | nt | nt | nt
COc1ccc(CN(C)C[C@H]2OCCCC[C@@H](C)Oc3ccc(NC(=O)Nc4ccc(C(F)(F)F)cc4)cc3C(=O)N([C@H](C)CO)C[C@H]2C)cc1 | -67 | nt | nt | 101 | nt | nt | nt | nt
C[C@H](CO)N1C[C@H](C)[C@H](CN(C)CC2CC2)Oc2cc(-c3ccccc3)ccc2S1(=O)=O | -40 | -1 | -2 | 37 | nt | nt | nt | nt
O=C(NC1CCCC1)N1CCCCN2[C@H](CO)[C@H](c3ccc(/C=C/c4ccccc4)cc3)[C@H]2C1 | -36 | nt | 0 | 110* | 100* | 117* | 24 | 104*
C[C@@H]1CCCCO[C@H](CN(C)Cc2ccc3c(c2)OCO3)[C@@H](C)CN([C@@H](C)CO)C(=O)c2cc(NS(=O)(=O)c3ccc(Cl)cc3)ccc2O1 | -61 | nt | 5 | ? | 95* | 108* | ? | 103*
C[C@@H]1CN([C@@H](C)CO)S(=O)(=O)c2ccc(C3=CCCC3)cc2O[C@@H]1CN(C)Cc1ccccc1F | -77 | nt | 1 | 114* | 99* | 110* | -4 | 104*
N#C[C@@H]1[C@@H](c2ccc(C3=CCCC3)cc2)[C@H](CO)N1C(=O)C1CCC1 | 31 | nt | 4 | 77 | nt | nt | nt | nt
Cc1cc(C)c(NC(=O)CSc2nnc(-c3ccncc3)n2-c2ccccc2)c([N+](=O)[O-])c1 | nt | 1 | nt | nt | nt | nt | nt | nt
c1ccc(CNc2nc3ccccc3n2CCN2CCCCC2)nc1 | nt | 0 | nt | nt | nt | nt | nt | nt
C[C@H](CO)N1C[C@H](C)[C@@H](CN(C)Cc2cncnc2)Oc2cc(/C=C/c3ccccc3)ccc2S1(=O)=O | -52 | 0 | -4 | 121* | 98* | 102* | 41* | 81*
CC(C)CC#Cc1ccc2c(c1)O[C@@H](CN(C)C(=O)C1CCCCC1)[C@H](C)CN([C@@H](C)CO)S2(=O)=O | -75 | nt | 0 | 122* | 104* | 104* | 19 | 105*
CC(=O)C1C(=O)[C@@H]2[C@H]3c4c[nH]c5cccc(c45)C[C@H]3C(C)(C)N2C1=O (some centres undefined) | nt | 3 | nt | nt | nt | nt | nt | nt
C[C@H](CO)N1C[C@H](C)[C@@H](CN(C)Cc2ccncc2)Oc2cc(C3=CCCCC3)ccc2S1(=O)=O | -71 | nt | 0 | 115* | 103* | 102* | 52* | 105*
Cc1ccc(S(=O)(=O)Nc2ccc3c(c2)C(=O)N([C@@H](C)CO)C[C@H](C)[C@H](CN(C)C(=O)Nc2cccc4ccccc24)OCCCC[C@H](C)O3)cc1 | ? | nt | 1 | 105* | 106* | 84 | -29 | 2
CCn1c(SCC(=O)Nc2ccc(Br)cc2C)nnc1-c1ccccc1F | nt | 0 | nt | nt | nt | nt | nt | nt
C[C@@H]1CCCCO[C@@H](CN(C)S(=O)(=O)c2ccc(Cl)cc2)[C@@H](C)CN([C@H](C)CO)C(=O)c2cc(NS(=O)(=O)c3ccc(Cl)cc3)ccc2O1 | -24 | -1 | -1 | 74 | nt | nt | nt | nt
COc1ccc(S(=O)(=O)N(C)CC(=O)Nc2ccc(Br)cc2F)cc1 | nt | 0 | nt | nt | nt | nt | nt | nt
O=C(C[C@H]1CC[C@@H]2[C@H](COC[C@@H](O)CN2Cc2cccc(Cl)c2)O1)NCC1CCCCC1 | nt | nt | 0 | 111* | 51 | -22 | 5 | -6
SMILES | Pf Dd2 growth | IDH1 mut inh | GASC1 inh | T cruzi growth-1 | T cruzi growth-2 | T cruzi growth-3 | NIH3T3 tox | NIH3T3 tox 2
COc1cc2nc3occc3c(OC)c2cc1OCC(O)C(C)(C)O (centres undefined) | nt | 0 | nt | nt | nt | nt | nt | nt
CS(=O)(=O)N(CC(=O)Nc1ccccc1C(=O)O)c1ccc(F)cc1 | nt | -1 | nt | nt | nt | nt | nt | nt
COc1ccc(-c2ccc([C@H]3[C@@H](CO)N4CCCCN(C(=O)c5ccc6c(c5)OCO6)C[C@H]34)cc2)cc1 | -33 | nt | -3 | 101* | 104* | 66 | 49* | 104*
CC(C)C#Cc1ccc([C@H]2[C@H](CO)N3CCCCN(C(=O)c4ccc5c(c4)OCO5)C[C@@H]23)cc1 | -41 | nt | -1 | 70 | nt | nt | nt | nt
Cc1cccc(-c2nnc(SCC(=O)c3ccccc3)n2-c2ccccc2)c1 | nt | 0 | nt | nt | nt | nt | nt | nt
CC(C)C#Cc1ccc([C@@H]2[C@@H](C#N)N(C(=O)c3cccc(F)c3)[C@H]2CO)cc1 | -60 | nt | -2 | 97* | 103* | 81 | 10 | 32
C[C@H]1CCCCO[C@H](CN(C)Cc2ccc(Cl)c(Cl)c2)[C@@H](C)CN([C@@H](C)CO)C(=O)c2cc(NC(=O)Nc3ccc(F)cc3)ccc2O1 | -34 | nt | -2 | 102* | 95* | 112* | 2 | 7
OC[C@@H]1[C@@H](c2ccc(-c3ccccc3)cc2)[C@H]2CN(CCC(F)(F)F)CCCCN12 | -72 | nt | 1 | 85 | nt | nt | nt | nt
